In ChEMBL document CHEMBL4765286, “Identification and development of non-cytotoxic cell death modulators: Impact of sartans and derivatives on PPARγ activation and on growth of imatinib-resistant chronic myelogenous leukemia cells” (Eur J Med Chem, 2020):
Activity calls are given as the source filed them. The calls are words filed in the database; no cut-off is given here.

Key:
COS-7 [1] = experiment: Cytotoxicity against African green monkey COS7 cells assessed as effect on metabolic activity at 10 uM measured after 72 hrs by MTT assay; type: ADME, cell-based; settings: chlorocebus aethiops, cos-7, 72 h
Method in brief: (§1)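 COS-7 cells seeded at 2×10^3 per well in triplicate, grown 24 h, then exposed to test agent or DMSO vehicle (final DMSO ≤0.1%) for 72 h. Metabolic activity read with a modified MTT (EZ4U) kit. Background from FCS-containing medium plus substrate subtracted. Expressed relative to vehicle control set to 100%. Mean +SD of ≥3 independent experiments.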

COS-7 [2] = experiment: Cytotoxicity against African green monkey COS7 cells assessed as effect on metabolic activity at 20 uM measured after 72 hrs by MTT assay; type: ADME, cell-based; settings: chlorocebus aethiops, cos-7, 72 h; method in brief: as §1
[3] = Cytotoxicity against human HS5 cells assessed as cell death at 10 uM measured after 72 hrs by Propidium iodide stain based FACS analysis; settings: hs5, 72 h
Method in brief: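 HS-5 cells seeded at 0.5×10^5 per well and treated with compound or DMSO vehicle (final DMSO ≤0.1%) for 72 h. Harvested cells stained with PI/Triton-X100 for 2 h at 4 °C. Dead cells were counted by flow cytometry as nuclei in the sub-G1 window. Mean +SEM of ≥3 independent experiments.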

[4] = Modulation of cell death in imatinib-resistant human K562 cells assessed by increase in imatinib-mediated cell death in presence of presence of imatinib measured after 72 hrs by Propidium iodide stain based FACS assay (reference value: 17%); type: functional
[5] = biological target: T1, Signal transducer and activator of transcription 5A (Homo sapiens) (UniProt P42229); experiment: Inhibition of STAT5 in imatinib-resistant human K562 cells assessed as effect on STAT5 expression in presence of imatinib at 10 uM measured after 6 hrs by Western blot assay; type: cell-based
T1 sequence (whole entry): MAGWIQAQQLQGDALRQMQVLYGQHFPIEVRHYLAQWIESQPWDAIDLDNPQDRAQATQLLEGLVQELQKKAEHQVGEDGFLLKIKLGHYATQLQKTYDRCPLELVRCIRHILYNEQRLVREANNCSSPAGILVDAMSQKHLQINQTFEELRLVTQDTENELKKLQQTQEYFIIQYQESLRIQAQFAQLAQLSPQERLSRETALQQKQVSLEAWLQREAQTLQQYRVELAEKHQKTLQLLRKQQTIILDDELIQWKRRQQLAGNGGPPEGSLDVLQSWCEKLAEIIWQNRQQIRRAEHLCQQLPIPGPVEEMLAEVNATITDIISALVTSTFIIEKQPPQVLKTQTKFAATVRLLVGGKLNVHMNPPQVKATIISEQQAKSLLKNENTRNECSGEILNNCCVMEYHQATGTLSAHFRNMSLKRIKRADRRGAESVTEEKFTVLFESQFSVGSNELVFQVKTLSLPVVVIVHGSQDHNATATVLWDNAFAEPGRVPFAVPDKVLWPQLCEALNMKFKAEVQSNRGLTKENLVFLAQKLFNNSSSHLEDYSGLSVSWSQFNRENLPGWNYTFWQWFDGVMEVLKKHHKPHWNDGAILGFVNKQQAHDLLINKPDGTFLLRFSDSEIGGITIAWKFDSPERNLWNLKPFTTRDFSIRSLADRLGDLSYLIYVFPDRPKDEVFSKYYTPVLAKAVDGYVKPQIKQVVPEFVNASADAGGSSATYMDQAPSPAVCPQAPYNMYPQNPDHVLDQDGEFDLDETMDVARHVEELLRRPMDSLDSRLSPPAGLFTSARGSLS

[6] = biological target: T1, Signal transducer and activator of transcription 5A (Homo sapiens); experiment: Inhibition of STAT5 phosphorylation in imatinib-resistant human K562 cells in presence of imatinib at 10 uM measured after 6 hrs by Western blot assay; type: cell-based
Method in brief: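 K562-resistant cells (a doxorubicin-resistant K562 subclone, KD225) kept in RPMI 1640 with 10% FCS. Cells received 1 µM imatinib alone or with 10 µM compound for 6 h. Immunoblots were probed for STAT5 and for pSTAT5 (Tyr694/699), with GAPDH as loading control, and developed by ECL. Densitometry was normalised to the imatinib-only control set to 100%.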

[7] = biological target: T2, Peroxisome proliferator-activated receptor gamma (Homo sapiens, UniProt P37231); experiment: Agonist activity at human PPARgammaDEF receptor expressed in african green monkey COS7 cells transfected with pGal5-TK-pGL3/pRenilla-CMV assessed as intrinsic activity measured after 39 hrs by dual luciferase reporter assay; type: cell-based
T2 sequence (P37231 whole entry): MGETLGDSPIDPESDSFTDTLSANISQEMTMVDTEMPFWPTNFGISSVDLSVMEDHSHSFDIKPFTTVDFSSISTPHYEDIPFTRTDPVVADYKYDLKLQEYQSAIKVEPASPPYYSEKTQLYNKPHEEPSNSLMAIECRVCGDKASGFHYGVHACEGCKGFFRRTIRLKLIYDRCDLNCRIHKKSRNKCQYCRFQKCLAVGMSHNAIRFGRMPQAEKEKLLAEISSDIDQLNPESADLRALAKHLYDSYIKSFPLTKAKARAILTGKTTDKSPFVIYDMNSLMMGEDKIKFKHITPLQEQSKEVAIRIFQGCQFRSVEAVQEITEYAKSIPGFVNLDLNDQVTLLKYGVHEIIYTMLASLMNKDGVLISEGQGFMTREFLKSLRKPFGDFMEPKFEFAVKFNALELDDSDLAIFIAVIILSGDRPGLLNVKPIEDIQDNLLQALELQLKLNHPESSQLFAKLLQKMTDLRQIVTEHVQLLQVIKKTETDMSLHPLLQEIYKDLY

[8] = Modulation of cell death in imatinib-resistant human K562 cells assessed by increase in imatinib-mediated cell death in presence of presence of imatinib at 2.5 uM measured after 72 hrs by Propidium iodide stain based FACS assay (reference value: 17%); type: functional

Compound | Activity (COS-7 [1]) | Activity (COS-7 [2]) | Activity [3] | Activity [4] [%] | inhibition [5] | inhibition [6] | EC50 [7] [µM] | Activity [8] [%]
CCOc1nc2cccc(C(=O)OC(C)OC(=O)OC3CCCCC3)c2n1Cc1ccc(-c2ccccc2-c2nnn[nH]2)cc1 (centres undefined) [CANDESARTAN CILEXETIL] | Non-Toxic | Non-Toxic | Non-Toxic |  |  |  |  | 
CCCc1nc2c(C(=O)O)cccc2n1Cc1ccc(-c2ccccc2C(=O)O)cc1 | Non-Toxic | Non-Toxic | Non-Toxic | 12 | inactive | inactive |  | 
CCCc1nc2c(C)cc(-c3nc4ccccc4n3C)cc2n1Cc1ccc(-c2ccccc2C(N)=O)cc1 | Non-Toxic | Non-Toxic | Non-Toxic | 89 | inactive | Active | 9.1 | 50
CCCc1nc2c(C)cc(-c3nc4ccccc4n3C)cc2n1Cc1ccc(-c2ccccc2C(=O)O)cc1 [TELMISARTAN] | Non-Toxic | Non-Toxic | Non-Toxic | 63 | inactive | Active |  | 
CCc1ccc(CCOc2ccc(CC3SC(=O)NC3=O)cc2)nc1 (centres undefined) [PIOGLITAZONE] | Non-Toxic | Non-Toxic | Non-Toxic |  |  |  |  | 
CCCc1nc2cccc(C(=O)OC)c2n1Cc1ccc(-c2ccccc2C(=O)OC)cc1 | Non-Toxic | Non-Toxic | Non-Toxic | 83 | inactive | Active |  | 50
CCCCc1nc(Cl)c(CO)n1Cc1ccc(-c2ccccc2-c2nn[nH]n2)cc1 [LOSARTAN] | Non-Toxic | Non-Toxic | Non-Toxic |  |  |  |  | 
CCCCC1=NC2(CCCC2)C(=O)N1Cc1ccc(-c2ccccc2-c2nnn[nH]2)cc1 [IRBESARTAN] | Non-Toxic | Non-Toxic | Non-Toxic | 31 |  |  |  | 
CCOc1nc2cccc(C(=O)O)c2n1Cc1ccc(-c2ccccc2-c2nnn[nH]2)cc1 [CANDESARTAN] | Non-Toxic | Non-Toxic | Non-Toxic | 42 |  |  |  | 
CCCc1nc(C(C)(C)O)c(C(=O)OCc2oc(=O)oc2C)n1Cc1ccc(-c2ccccc2-c2nnn[nH]2)cc1 [OLMESARTAN MEDOXOMIL] | Non-Toxic | Non-Toxic | Non-Toxic |  |  |  |  | 
CCCc1nc2cccc(C(=O)O)c2n1Cc1ccc(-c2ccccc2C(=O)O)cc1 | Non-Toxic | Non-Toxic | Non-Toxic | 12 | inactive | inactive |  | 
CCCc1nc(C(C)(C)O)c(C(=O)O)n1Cc1ccc(-c2ccccc2-c2nnn[nH]2)cc1 [OLMESARTAN] | Non-Toxic | Non-Toxic | Non-Toxic |  |  |  |  | 
CCCc1nc2c(C(=O)OC)cccc2n1Cc1ccc(-c2ccccc2C(=O)OC)cc1 | Non-Toxic | 20% | Non-Toxic | 83 | inactive | Active |  | 50
CCCc1nc2c(C(=O)O)cccc2n1Cc1ccc(-c2ccccc2C(=O)OC)cc1 | Non-Toxic | Non-Toxic | Non-Toxic | 56 | inactive | Active |  | 
